Assay results published in ChEMBL document CHEMBL4190284, “Exploring the Sponge Consortium Plakortis symbiotica-Xestospongia deweerdtae as a Potential Source of Antimicrobial Compounds and Probing the Pharmacophore for Antituberculosis Activity of Smenothiazole A by Diverted Total Synthesis” (J Nat Prod, 2017).
Converted amounts (≈) assume the structure as drawn.

Tests used:
[1] = tested on: Mycobacterium tuberculosis; experiment: Antitubercular activity against Mycobacterium tuberculosis H37Rv by broth microdilution Alamar blue assay; assay type: functional
How it was run: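 Mtb H37Rv growth was measured by broth microdilution Alamar blue assay (MABA). Percentage inhibition at each concentration gave the MIC, defined as the lowest concentration preventing visible bacterial growth. Rifampicin served as positive control. Values are means of three experiments.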

[2] = tested on: A2058; experiment: Cytotoxicity against human A2058 cells assessed as reduction in cell viability; assay type: functional, cell-based
[3] = tested on: DU-145; experiment: Cytotoxicity against human DU145 cells assessed as reduction in cell viability; assay type: functional, cell-based
[4] = tested on: Plasmodium falciparum; experiment: Antiplasmodial activity against Plasmodium falciparum W2 assessed as parasite growth inhibition relative to control; assay type: functional
[5] = tested on: Vero; experiment: Cytotoxicity against African green monkey Vero cells assessed as reduction in cell viability; assay type: cell-based; details: Chlorocebus sabaeus
[6] = tested on: Panel NCI-60 (60 carcinoma cell lines); experiment: Cytotoxicity against human NCI60 cells assessed as cell growth at 10 uM relative to control; assay type: cell-based
How it was run: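 Single-dose screen at 10 μM across the full NCI 60 cell line panel; read-out was percent cell growth.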

Compound	MIC [1]	also measured
CC1=C(O)[C@@](C)(CCCCCCCCCCCCc2ccc(O)cc2)OC1=O	> 128 µg/mL	–
C/C(=C\C/C(=C\Cl)Cc1ccccc1)C(=O)N[C@H](C(=O)N1CCC[C@H]1c1nccs1)C(C)C	4.1 µg/mL (≈ 8.43 µM)	IC50 [2]: 20 µM; IC50 [3]: 15 µM; growth inhibition (GI) [4]: 55%; IC50 [5]: > 128 µg/mL
CC1=C(O)[C@@](C)(CCCCC[C@H](C)CCCCc2ccc(O)c(O)c2)OC1=O	> 128 µg/mL	–
C=C(C/C=C(\C)C(=O)N[C@H](C(=O)N1CCC[C@H]1c1nccs1)C(C)C)Cc1ccccc1	> 128 µg/mL	Activity [6]: > 90%
CO[C@H]1/C=C/O[C@@]2(C)Oc3c(C)c(O)c4c(O)c(c(/C=N/N5CCN(C)CC5)c(O)c4c3C2=O)NC(=O)/C(C)=C\C=C\[C@H](C)[C@H](O)[C@@H](C)[C@@H](O)[C@@H](C)[C@H](OC(C)=O)[C@@H]1C [RIFAMPIN]	0.1 µg/mL (≈ 0.122 µM)	–
CC1=C(O)[C@@](C)(CCCCC[C@H](C)CCCCc2ccc(O)cc2)OC1=O	> 128 µg/mL	–
